Screening data from PubChem BioAssay.
CaV13 FRET inh – Primary screen for inhibitors of IQ motif and Ca2+-dependent inactivation inhibitor domain binding in CACNA1D, Förster resonance energy transfer in living cells, …; HEK cells, CFP/YFP FRET ICDI-IQ, plate reader, 10 min; percent FRET-ratio fall versus neutral wells; inhibition, % at 12.3 µM; actives 0.098% (n = 340,000);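 active = mean replicate inhibition of at least 30% and at least 1% of replicates passing that level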;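 also: 0% = median of the neutral control wells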
FXN GAA850 act – frataxin GAA850 promoter activation; HEK293 lucGAA850 FXN promoter luciferase reporter, 24 h; percent of 10 µM SAHA response; activation, % at 6 µM; actives 0.56% (n = 360,000); AID 540364;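 active = activation above the average of all compounds screened plus 3 SD, cutoff fixed separately per campaign, cut at about 7.5% in these data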;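 also: 0% = DMSO wells and 100% = 10 µM SAHA wells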
Xi reactivation – activators of X-chromosome reactivation in mouse fibroblasts; XiGFP mouse fibroblasts, % GFP-positive cells imaging, 3 d; cells co-treated with 5-aza-dC sensitizer; scaled so ellipticine positive control = 100%; actives 0.055% (n = 360,000); activation, % at 7.58 µM; AID 743238;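 active = mean normalized replicate activation at least 10% and every replicate at or above 10%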;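 also: 0% = median of on-plate neutral control wells and 100% = ellipticine 6 µM median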
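material = 68-5-11 XiGFP fibroblast line | medium = DMEM plus 5-aza-dC sensitizer | schedule = 3 days compound exposure | benchmarks = positive control ellipticine, 6 µM final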
GSIS activator – GLuc luminescence reporter in INS-1E cells, primary screen for activators of glucose-dependent secretion of insulin. INS-1E GLuc reporter insulin secretion, 2-3 h. AID 743287. actives 0.61% (n = 370,000). activation, % at 16.6 µM;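 active = lowest replicate activation of at least 40%, so every replicate reaches that level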;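 also: 0% = median of neutral control wells and 100% = median of IBMX positive control wells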
GAA30 counter – counter-screen for GAA850 frataxin promoter activators: GAA30 promoter activation; AID 588350; HEK293 lucGAA30 FXN promoter luciferase, 24 h; DMSO = 0%, 5 µM ipriflavone = 100%; actives 66% (n = 1,900); shares compounds with FXN GAA850 act; activation, % at 6 µM;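 active = mean activation above the mean of solvent-only control wells plus 3 SD, cut at about 22% in these data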;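 also: counterscreen of GAA850 promoter hits where activity marks nonselective or luminescence artifacts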
FXN GAA850 conf – GAA850 FXN promoter activation confirmation | AID 588351 | HEK293 lucGAA850 FXN promoter luciferase reporter, 24 h; 100% = activation by SAHA | shares compounds with FXN GAA850 act | activation, % at 6 µM | actives 86% (n = 1,900);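 active = mean activation above a set limit taken from the primary screen, cut at about 8% in these data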;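 also: 0% = DMSO wells and 100% = 10 µM SAHA wells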
* marks the source's active call; other numbers are inactive results; / = no result given. An excerpt weighted towards active compounds, which were near 1% of everything screened.

SMILES | CaV13 FRET inh | FXN GAA850 act | Xi reactivation | GSIS activator | GAA30 counter | FXN GAA850 conf
C=CCn1c(C)cc(C(=O)CN2NS(=O)(=O)c3ccccc3C2=O)c1C | -2 | 7.7* | 1 | -3 | 13 | 32*
COCc1cc(C)nc(Nc2ccccc2C)c1C#N | -9 | 0 | / | / | / | /
N#Cc1nc(COc2ccccc2F)oc1N1CCCCCC1 | -5 | 9.6* | / | / | 47* | 24*
C[C@H]1CN([C@@H](C)CO)C(=O)c2ccccc2-c2ccccc2CO[C@H]1CN(C)S(=O)(=O)c1ccccc1F | / | / | -1 | 0 | / | /
COc1ccc(CN(C)C[C@H]2Oc3ccc(NC(=O)Nc4ccccc4)cc3CC(=O)N([C@@H](C)CO)C[C@@H]2C)cc1 | / | / | 0 | -9 | / | /
O=C(Nc1ncc(Cc2cccc(Cl)c2)s1)C1CCCO1 (configuration not stated) | / | 8.2* | / | -16 | 87* | 28*
Cc1cc(NC(=O)c2coc(=O)c(Br)c2)ccc1C(C)C | -60 | 8.4* | 0 | -29 | 89* | 50*
O=C1C=CC(=O)N1c1ccccc1N1C(=O)C=CC1=O | -5 | 8.7* | 0 | / | -117 | -35
CCCN1C[C@H](C)[C@@H](OC)CN(C)C(=O)c2ccc(NC(=O)c3ccc(F)cc3)cc2OC[C@H]1C | / | / | 0 | 1 | / | /
CCN(CC)c1ccc(/C=C2/SC(=O)N(C(C)C)C2=O)o1 | -3 | 8.0* | 0 | -2 | 96* | 32*
N#C/C(=C\c1cccc(Oc2ccc(C(F)(F)F)cc2[N+](=O)[O-])c1)c1nc2ccccc2[nH]1 | / | 8.0* | / | / | 23* | 7.9*
O=C(CCN1CCCCC1)NCC[C@@H]1CC[C@H](NS(=O)(=O)c2cccc(F)c2)[C@@H](CO)O1 | / | / | 0 | -4 | / | /
COc1cc2c(cc1OC)C1=C(C#N)CN(CC(=O)O)CN1CC2 | -7 | 2 | 0 | -9 | / | /
Cn1ncc([N+](=O)[O-])c1C(=O)Nc1ccc(-c2nc3ccccc3[nH]2)cc1 | / | 0 | / | -10 | / | /
CO[C@H]1CN(C)C(=O)c2ccc(NC(=O)c3ccccc3)cc2OC[C@@H](C)N(CC2CC2)C[C@H]1C | / | / | 0 | 13 | / | /
COCC(=O)Nc1ccc2c(c1)OC[C@H](C)N(Cc1ccccc1)C[C@@H](C)[C@@H](OC)CN(C)C2=O | / | / | 0 | -10 | / | /
CCCc1nc2ccccc2c2nc(N)nn12 | -12 | 8.5* | / | / | 16 | 7
Oc1ccc(/C=N/N=C/c2ccc(O)c(O)c2)cc1O | -18 | 8.2* | 0 | 3 | 33* | 16*
CCOC(=O)Nc1ccc2c(c1)N(C(=O)CCN1CCN(C)CC1)c1ccccc1S2 | -2 | 2 | / | / | / | /
Cc1nc2ccccc2c2nc(N)nn12 | -4 | 6 | / | / | / | /
COC(=O)[C@H](C)NC(=O)NCc1ccccc1F | / | 9.4* | / | / | 18 | 6
COc1cc(/C=C2\Oc3cc(O)ccc3C2=O)ccc1O | / | 8.3* | / | 7 | 94* | 38*
Cc1noc(C)c1S(=O)(=O)Nc1ccc2c(c1)C(=O)N([C@@H](C)CO)C[C@H](C)[C@H](CN(C)S(=O)(=O)c1ccc(Cl)cc1)O2 | / | / | -1 | 2 | / | /
C[C@H](CO)N1C[C@H](C)[C@H](CN(C)Cc2ccc(F)cc2)OCc2ccccc2-c2ccccc2C1=O | / | / | 0 | 2 | / | /
COc1ccc(CCNC(=O)c2cc(C(C)C)on2)cc1OC | -4 | 1 | 0 | / | / | /
SMILES | CaV13 FRET inh | FXN GAA850 act | Xi reactivation | GSIS activator | GAA30 counter | FXN GAA850 conf
O=c1[nH]c2ccccc2nc1/C=C(\O)c1cccs1 | -6 | 11* | 0 | 15 | 116* | 41*
COc1ccc(NC(=O)N(C)C[C@@H]2Oc3c(NC(=O)Nc4ccc5c(c4)OCO5)cccc3C(=O)N([C@H](C)CO)C[C@@H]2C)cc1 | / | / | 0 | -5 | / | /
Cc1ccc(S(=O)(=O)NCC[C@H]2CC[C@H](NS(=O)(=O)c3ccccc3Cl)[C@@H](CO)O2)cc1 | / | / | 1 | 1 | / | /
O=C(NCCCn1ccnc1)c1cc2cc([N+](=O)[O-])ccc2oc1=O | -5 | 12* | 1 | -12 | 11 | 7
CN(C)c1ccc(/C=C/c2nnnn2-c2ccccc2)cc1 | -7 | 8.3* | / | 3 | 125* | 38*
c1ccc2nc3c(ccc4ccccc43)cc2c1 | -6 | 7.7* | 0 | -40 | 106* | 37*
CC=Cc1ccc2n(c1=O)C[C@H]1[C@H](CO)[C@@H](C(=O)NCCCN3CCOCC3)N(C)[C@@H]21 (mixture of isomers) | / | / | 0 | 9 | / | /
CC(=O)Nc1ccc2c(c1)C(=O)N(C)C[C@@H](C)[C@@H](CN(C)S(C)(=O)=O)O2 | / | / | 0 | 18 | / | /
COc1cc(OC)cc(C(=O)NC(=S)Nc2ccc3c4c(cccc24)CC3)c1 | / | 1 | / | -12 | / | /
COc1ccc(N2C(=O)N3[C@H](c4ccc(Cl)cc4)[C@@H]4C(=O)N(C5CCCCC5)C(=O)[C@@H]4[C@]3(Cc3ccc(Cl)cc3)C2=O)cc1 | -10 | 7.9* | 0 | -7 | 31* | 12*
Cc1cccc(/C=N/NC(=O)c2cccc(Cl)c2)n1 | -5 | 7.6* | 0 | 6 | -66 | -16
CCCNC(=O)N[C@@H]1C=C[C@H](CC(=O)N2CCN(C)CC2)O[C@@H]1CO | / | / | 1 | -1 | / | /
N#Cc1nc(-c2ccccc2Cl)oc1N1CCCCC1 | / | 8.7* | / | -5 | 56* | 26*
O=C(Cc1ccccc1)Nc1cccc(N2C(=O)C=CC2=O)c1 | 1 | 9.0* | 2 | 59* | 3 | 7
CC(=O)Oc1ccccc1C(=O)C=Cc1cccc([N+](=O)[O-])c1 | -6 | 17* | 1 | / | -51 | 22*
COc1ccc(OC)c(Nc2nc(-c3cccs3)cs2)c1 | -5 | 1 | / | -11 | / | /
CC(C)(C)c1ccc(/C=C/C(=O)Nc2nncs2)cc1 | -13 | 7.6* | 0 | / | 108* | 39*
CC(C)(C)N1C(=O)[C@H]2[C@@H](c3ccc(Br)cc3)N3C(=O)N(c4cccc(F)c4)C(=O)[C@@]3(Cc3ccccc3)[C@H]2C1=O | -12 | 6 | 0 | 10 | / | /
Cc1ccccc1SCC(=O)OCC(=O)Nc1sccc1C(N)=O | -3 | 2 | 0 | -29 | / | /
CCN1CCN(CCNC(=O)c2ccc(/C=C3/Sc4ccccc4N(Cc4ccccc4C)C3=O)cc2)CC1 | -13 | 4 | 1 | 27 | / | /
Cn1c(=O)c2nc(-c3ccccc3)oc2c2ccccc21 | -6 | 12* | / | / | 44* | 24*
CCCCN1/C(=C/c2ccc3ccccc3[n+]2CC)Sc2ccccc21 | / | -5 | / | / | / | /
COc1cccc2sc(N(C)c3ccccc3)nc12 | -3 | 7.7* | / | / | 107* | 31*
CO[C@H]1CN(C)C(=O)c2ccc(NC(=O)c3cnccn3)cc2OC[C@@H](C)N(C)C[C@H]1C | / | / | 1 | 18 | / | /
O=C1[C@H]2[C@@H](c3ccc(F)cc3)N3C(=O)N(c4cccc(F)c4)C(=O)[C@@]3(Cc3ccccc3)[C@H]2C(=O)N1C1CCCCC1 | -5 | 11* | 0 | 2 | 28* | 14*
C[C@@H]1CN([C@@H](C)CO)C(=O)Cc2cc(NS(C)(=O)=O)ccc2O[C@H]1CN(C)C(=O)Nc1cccc2ccccc12 | / | / | 0 | 16 | / | /
